Experimental data from ChEMBL document CHEMBL1136404, “Synthesis and biological evaluation of new UDP-GalNAc analogues for the study of polypeptide-alpha-GalNAc-transferases” (Bioorg Med Chem Lett, 2003).

Legend:
[1] = Inhibitory activity against GalNAc transferase 1 at a concentration of 1000 uM
How it was run: (§1)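 Bovine ppGalNAc-T1 (EC 2.4.1.41), secreted 6His-tagged protein from baculovirus-infected insect cells, Ni-NTA purified (0.5 U/mg). Stopped with ice-cold water; glycopeptide recovered on C18 cartridge, eluted with methanol, scintillation counted. Inhibition reported as relative %.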

[2] = Inhibitory activity against GalNAc transferase 1 at a concentration of 20 uM; how it was run: as §1
[3] = Inhibitory activity against GalNAc transferase 1 at a concentration of 200 uM; how it was run: as §1

inhibition [1] [%]	inhibition [2] [%]	inhibition [3] [%]	SMILES
79	0	39	CC(=O)N[C@@H]1[C@H](OP(=O)(O)OP(=O)(O)OC[C@H]2O[C@@H](n3ccc(=O)[nH]c3=O)[C@H](O)[C@@H]2O)O[C@@H](CO)[C@H](O)[C@H]1O
76	0	17	COCC1OC(OP(=O)(O)OP(=O)(O)OC[C@H]2OC(n3ccc(=O)[nH]c3=O)[C@H](O)[C@@H]2O)C(NC(C)=O)C(O)C1O (some centres not stated)
74	0	30	COC1C(O)C(CO)OC(OP(=O)(O)OP(=O)(O)OC[C@H]2OC(n3ccc(=O)[nH]c3=O)[C@H](O)[C@@H]2O)C1NC(C)=O (some centres not stated)
72	0	7	COC1C(CO)OC(OP(=O)(O)OP(=O)(O)OC[C@H]2OC(n3ccc(=O)[nH]c3=O)[C@H](O)[C@@H]2O)C(NC(C)=O)C1O (some centres not stated)
